Assay results taken from PMC2913441 (Chemical biology & drug design, 2010).

How the values were obtained:
Type in all cases: binding
Mdm2 [1] = biological target: T1, Mdm2 (Homo sapiens, UniProt Q00987); experiment: Fluorescence polarization; conditions: read-out: inhibition constant (Ki) of Mdm2; FP assay, competition with p53-like peptide
Method in brief: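 Competitive fluorescence polarization assay: a fluorescent p53-like peptide is bound to recombinant Mdm2 and displaced by the test compound across a range of concentrations, giving dose–response curves. The binding constant and inhibition curves were fitted to derive Ki.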
Target sequence in this assay (Q00987 1-118): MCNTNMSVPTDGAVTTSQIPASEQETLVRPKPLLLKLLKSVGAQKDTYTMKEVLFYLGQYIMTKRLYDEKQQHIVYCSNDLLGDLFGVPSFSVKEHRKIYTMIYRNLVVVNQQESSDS

Mdm2/p53 complex = Mdm2/p53 complex (Homo sapiens, UniProt Q00987); experiment: NMR-based antagonist induced dissociation assay; conditions: read-out: dissociation constant (Kd) of the compound-Mdm2 interaction; AIDA-NMR; 14 μM Mdm2/p53 complex mixed with compound in 1:1 molar ratio
Method in brief: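 Variant of antagonist-induced dissociation NMR (SEI-AIDA). The preformed Mdm2/p53 complex (14 μM) is mixed with the test compound at a 1:1 molar ratio. The amount of p53 released from the complex is estimated from the 1D spectrum. The Kd of the Mdm2–compound interaction is then calculated from the released fraction.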

Mdm2 [2] = biological target: T1, Mdm2; experiment: Interaction with Mdm2; conditions: result in words; assay not stated
Target sequence in this assay (Q00987 whole entry): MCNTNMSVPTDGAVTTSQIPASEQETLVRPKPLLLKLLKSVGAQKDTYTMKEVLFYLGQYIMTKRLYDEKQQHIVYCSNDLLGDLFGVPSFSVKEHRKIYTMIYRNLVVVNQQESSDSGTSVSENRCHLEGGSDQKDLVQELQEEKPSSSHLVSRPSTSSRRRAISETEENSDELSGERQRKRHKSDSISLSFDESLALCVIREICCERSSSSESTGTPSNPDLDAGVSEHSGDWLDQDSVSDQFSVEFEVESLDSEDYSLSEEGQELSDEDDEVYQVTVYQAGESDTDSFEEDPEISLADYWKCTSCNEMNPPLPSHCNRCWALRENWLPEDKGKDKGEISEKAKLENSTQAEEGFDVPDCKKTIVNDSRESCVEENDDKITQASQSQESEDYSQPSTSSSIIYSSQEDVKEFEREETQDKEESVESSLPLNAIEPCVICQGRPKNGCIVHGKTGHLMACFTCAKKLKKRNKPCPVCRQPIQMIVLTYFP

Chain of Mdm2/p53 complex (Q00987 1-118, one chain of several): as the sequence (Q00987 1-118) above

Ki (Mdm2 [1]) | Kd (Mdm2/p53 complex) | interaction with Mdm2 (Mdm2 [2]) | Structure (SMILES)
40 µM | 30 ± 20 µM | – | O=C(NCc1ccccc1)C1C(=O)Nc2sc3c(c2C(=O)N1Cc1ccc(Cl)cc1)CCCC3 (centres unmarked) [5a-7, 3,4,6,7,8,9-Hexahydro-3-(N-benzyl)-carboxamide-4-(4-chlorobenzyl)-1H-benzothieno-[2,3-e]-1,4-diazepine-2,5-dione]
45 µM | 10 ± 6 µM | – | O=C(NCc1ccc(Cl)c(Cl)c1)C1C(=O)Nc2sc3c(c2C(=O)N1Cc1ccc(Cl)cc1)CCCC3 (centres unmarked) [5a-8, 3,4,6,7,8,9-Hexahydro-3-(N-3,4-dichlorobenzyl)-carboxamide-4-(4-chlorobenzyl)-1H-benzothieno-[2,3-e]-1,4-diazepine-2,5-dione]
– | – | weak interaction | Cc1cc(C)c(NC(=O)C2C(=O)Nc3sc4c(c3C(=O)N2Cc2ccc(Cl)cc2)CCCC4)c(C)c1 (centres unmarked) [5a-6, 3,4,6,7,8,9-Hexahydro-3-(N-mesityl)-carboxamide-4-(4-chlorobenzyl)-1H-benzothieno-[2,3-e]-1,4-diazepine-2,5-dione]
